Our source for the MIC50 and Activity values is ChEMBL document CHEMBL6177924, “Synthesis and antifungal evaluation of new azole derivatives containing 1,2,3-triazole” (RSC Med Chem, 2025).

The term MIC50 denotes an inhibitory concentration at the 50% level, which refers to growth in some studies and to a panel of isolates in others.

Each structure is given as a SMILES string. In brackets after ≈: the same amount, converted by molar mass. Activity calls are given as the source filed them. No cut-off for these calls is given here.

The test system of data set [1] is Candida albicans. The experiment in a line: Antifungal activity against drug sensitive Candida albicans SC5314 assessed as inhibition of fungal growth incubated for 24 hrs by CLSI protocol based microdilution method. In kind it is functional. Summed up: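 Broth microdilution of log-phase C. albicans at 1×10^5 CFU/mL in Sabouraud liquid medium (SDB). Compounds serially diluted 5-fold to final 200-0.064 µg/mL, DMSO below 0.1%. Triplicate wells, 200 µL final volume, with growth, blank and fluconazole controls. Incubated 24 h at 30 °C, OD read at 630 nm; experiment repeated three times.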
In general terms: Dilution methods test growth across graded concentrations, often in twofold steps.

Data set [2] deals with Candida albicans. The experiment in a line: Antifungal activity against drug resistant Candida albicans SC5314-FR assessed as inhibition of fungal growth incubated for 24 hrs by CLSI protocol based microdilution method. In kind it is functional. The method in brief:
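Fluconazole-resistant strain derived from SC5314 by fluconazole exposure. Log-phase cells at 1×10^5 CFU/mL in SDB. Drug fivefold serial dilutions, 200–0.064 µg/mL final, DMSO <0.1%, triplicate wells, 200 µL. Incubated 30 °C for 24 h and read at OD630. Growth, blank and fluconazole controls included. Run three times.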

In data set [3] the test system is Cell membrane. The experiment in a line: Induction of cell membrane permeability in Candida albicans assessed as increase in fluorescence intensity by multifunctional enzymatic assay. Type of data set: subcellular.
The test system of data set [4] is Candida albicans. Nature of the data set: Antifungal activity against Candida albicans SC5314 assessed as inhibition of fungal growth measured up to 48 hrs by time-killing curve analysis. In kind it is functional, organism-based. Summed up:
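Log-phase cells at 1×10^5 CFU/mL in SDB, 10 mL per group. Drug at 0.27, 0.53 or 1.06 µg/mL, plus fluconazole and untreated controls. Shaken 150 r/min at 30 °C. Samples taken at 0, 4, 8, 12, 24, 36 and 48 h and read at A630, triplicate wells. Absorbance plotted against time.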

In data set [5] the test system is Candida albicans. The experiment in a line: Antibiofilm activity in Candida albicans SC5314 assessed as decrease in number of mycelia measured after 24 hrs by inverted microscopic analysis. In kind it is functional, organism-based. Summed up: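 Log-phase cells at 1×10^5 CFU/mL in RPMI1640 + 10% FBS allowed to adhere 90 min at 30 °C in 24-well plates. Excess medium removed, then 1 mL medium with or without drug (0.27, 0.53, 1.06 µg/mL; fluconazole group) added for 24 h at 30 °C. Crystal violet stain 30 min, PBS washes ×3, biofilm viewed by inverted microscope.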

Data set [6] deals with Candida albicans. The experiment in a line: Induction of morphological changes in Candida albicans assessed as blurred spacing between cell wall and cell membrane incubated for 16 to 24 hrs by transmission electron microscopic analysis. Type of data set: functional, organism-based. The following applies: time 16-24 hrs. The method in brief: (§1)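 Cells at 5×10^5 CFU/mL in SDB with drug (0.27, 0.53, 1.06 µg/mL), fluconazole or no drug. Shaken 150 r/min at 30 °C for 16–24 h, pelleted and PBS-washed. Fixed in 3% paraformaldehyde/2.5% glutaraldehyde at 4 °C, post-fixed in 1% OsO4, acetone-dehydrated and Epon-812 embedded. 60–90 nm sections stained with uranyl acetate and lead citrate, imaged by TEM.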

Data set [7] concerns Cell membrane. Nature of the data set: Induction of cell membrane permeability in Candida albicans assessed as increase in red fluorescence incubated for 16 to 24 hrs by PI staining based fluorescence microscopic analysis. Type of data set: subcellular. The conditions noted are these: time 16-24 hrs. Summed up:
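C. albicans at 1×10^5 CFU/mL in SDB grown with drug (0.27, 0.53, 1.06 µg/mL), fluconazole or no drug at 30 °C, 150 r/min, for 16-24 h. Cells washed and resuspended in PBS at 2×10^6 CFU/mL. Stained with propidium iodide (final 5 µg/mL) 30 min at room temperature in the dark, then washed. Imaged by fluorescence microscopy and fluorescence intensity measured.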

For data set [8], the system named is Candida albicans. The experiment in a line: Induction of morphological changes in Candida albicans assessed as normal cell wall appearance incubated for 16 to 24 hrs by transmission electron microscopic analysis. In kind it is functional, organism-based. The following applies: time 16-24 hrs. Summed up:
as §1

Data set [9] has as its system Candida albicans. The experiment in a line: Induction of morphological changes in Candida albicans assessed as absence of intracellular substance incubated for 16 to 24 hrs by transmission electron microscopic analysis. Type of data set: functional, organism-based. The conditions noted are these: time 16-24 hrs. Summed up:
as §1

The subject of data set [10] is Candida albicans. The experiment in a line: Antifungal activity against Candida albicans assessed as inhibition of mycelia formation measured after 4 to 8 hrs by inverted microscopic analysis. In kind it is functional, organism-based. The following applies: time 4-8 hrs. The method in brief: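 Hyphae induced in SD + 10% FBS or in Spider medium, log-phase cells at 1×10^5 CFU/mL. Drug at 0.27, 0.53 or 1.06 µg/mL, with fluconazole and drug-free controls, 1 mL per well in 24-well plates, triplicate. […], and mycelium formation viewed and photographed by inverted microscope at 4 and 8 h.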

Data set [11] has as its system Candida albicans. Nature of the data set: Induction of morphological changes in Candida albicans assessed as loose distribution of cytoplasm incubated for 16 to 24 hrs by transmission electron microscopic analysis. In kind it is functional, organism-based. The conditions noted are these: time 16-24 hrs. Summed up:
as §1

In another data set the test system is 16HBE14o-. Nature of the data set: Cytotoxicity against human 16HBE14o- cells assessed as reduction in cell viability 0.032 to 100 microg/ml incubated for 48 hrs by CCK8 assay. Type of data set: toxicity, cell-based. The following applies: dose 0.032-100 µg/ml. Summed up: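 16HBE cells seeded in RPMI1640 + 10% FBS + 1% antibiotics and attached 24 h at 37 °C. Medium replaced with drug in fivefold dilutions from 100 µg/mL, with fluconazole, growth and blank controls. Incubated 48 h, then CCK8 reagent added and plates incubated for viability read-out.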
For orientation: Tetrazolium dyes change colour on reduction, which living cells bring about.

`O=C(Cn1cc(COC(Cn2ccnc2)c2ccc(Cl)cc2Cl)nn1)c1ccc(Cl)cc1Cl` (stereo unspecified): the MIC50 came out at 8.72 µg/mL (≈ 16.6 µM) in the data set on Candida albicans [1] and 19.9 µg/mL (≈ 37.9 µM) in the data set on Candida albicans [2].

Turning to `Fc1ccc(Cn2cc(COC(Cn3ccnc3)c3ccc(Cl)cc3Cl)nn2)cc1F` (stereo unspecified), the MIC50 with Candida albicans [1] is 11.4 µg/mL (≈ 24.7 µM); in the data set on Candida albicans [2], 21.4 µg/mL (≈ 46 µM).

On to `FC(F)(F)c1ccc(Cn2cc(COC(Cn3ccnc3)c3ccc(Cl)cc3Cl)nn2)cc1` (stereo unspecified), for which the MIC50 in the data set on Candida albicans [1] came to 9.77 µg/mL (≈ 19.7 µM); in the data set with Candida albicans [2], 15 µg/mL (≈ 30.1 µM).

On to `Clc1ccc(Cn2cc(COC(Cn3ccnc3)c3ccc(Cl)cc3Cl)nn2)cc1` (stereo unspecified), for which the results for the MIC50 with Candida albicans [1] and with Candida albicans [2] were 1.78 µg/mL (≈ 3.85 µM) and 11 µg/mL (≈ 23.7 µM), respectively.

Regarding `Clc1ccc(C(Cn2ccnc2)OCc2cn(Cc3ccc(Br)cc3)nn2)c(Cl)c1` (stereo unspecified), the MIC50 stood at 1.33 µg/mL (≈ 2.62 µM) in the data set on Candida albicans [1] and 9.03 µg/mL (≈ 17.8 µM) in the data set with Candida albicans [2].

As to `Cc1ccc(C(=O)Cn2cc(COC(Cn3ccnc3)c3ccc(Cl)cc3Cl)nn2)cc1` (stereo unspecified), the MIC50 in the data set on Candida albicans [1] was determined as 3.34 µg/mL (≈ 7.1 µM); with Candida albicans [2], 26.2 µg/mL (≈ 55.6 µM).

Consider `COc1ccc(C(=O)Cn2cc(COC(Cn3ccnc3)c3ccc(Cl)cc3Cl)nn2)cc1OC` (stereo unspecified), for which the MIC50 in the data set on Candida albicans [1] was determined as 16.6 µg/mL (≈ 32.2 µM); in the data set with Candida albicans [2], 58.6 µg/mL (≈ 113 µM).

Consider `N#Cc1ccc(Cn2cc(COC(Cn3ccnc3)c3ccc(Cl)cc3Cl)nn2)cc1` (stereo unspecified), for which the MIC50 in the data set with Candida albicans [1] was found to be 26.1 µg/mL (≈ 57.6 µM); in the data set with Candida albicans [2], 93.2 µg/mL (≈ 206 µM).

Take `O=C(Cn1cc(COC(Cn2ccnc2)c2ccc(Cl)cc2Cl)nn1)c1ccc(Br)cc1` (stereo unspecified): the MIC50 came out at 0.51 µg/mL (≈ 0.953 µM) in the data set on Candida albicans [1] and 9.83 µg/mL (≈ 18.4 µM) in the data set with Candida albicans [2].

Turning to `O=C(Cn1cc(COC(Cn2ccnc2)c2ccc(Cl)cc2Cl)nn1)c1ccccc1Cl` (stereo unspecified), the MIC50 in the data set with Candida albicans [1] was 4.71 µg/mL (≈ 9.6 µM); with Candida albicans [2], 24.1 µg/mL (≈ 49 µM).

For the molecule `OC(Cn1cncn1)(Cn1cncn1)c1ccc(F)cc1F` [FLUCONAZOLE], the MIC50 with Candida albicans [1] was 1.52 µg/mL (≈ 4.96 µM); in the data set with Candida albicans [2], above 200 µg/mL. For the same molecule, the outcome in the data set on Cell membrane [3], in the data set on Candida albicans [4], in the data set with Candida albicans [5], in the data set on Candida albicans [6], in the data set with Candida albicans [8] and in the data set with Candida albicans [9] was Active. The result with Candida albicans [10] and in the data set on Candida albicans [11] was Active. The Activity entry is recorded as “Active; Small Amount Of Red Fluorescence Observed” in the data set with Cell membrane [7] and “Non-toxic” in the data set with 16HBE14o-.

`Clc1ccc(C(Cn2ccnc2)OCc2cn(C/C=C/c3ccccc3)nn2)c(Cl)c1` (stereo unspecified): the MIC50 was found to be 1.57 µg/mL (≈ 3.46 µM) in the data set on Candida albicans [1] and 11.5 µg/mL (≈ 25.2 µM) in the data set with Candida albicans [2].

For the molecule `O=C(Cn1cc(COC(Cn2ccnc2)c2ccc(Cl)cc2Cl)nn1)c1ccc(F)cc1F` (stereo unspecified), the MIC50 came to 0.69 µg/mL (≈ 1.4 µM) in the data set on Candida albicans [1] and 19.3 µg/mL (≈ 39.2 µM) in the data set on Candida albicans [2].

For `COC(=O)Cn1cc(COC(Cn2ccnc2)c2ccc(Cl)cc2Cl)nn1` (stereo unspecified), the MIC50 in the data set with Candida albicans [1] was 1.62 µg/mL (≈ 3.95 µM); in the data set with Candida albicans [2], above 200 µg/mL.

Consider `O=[N+]([O-])c1ccc(Cn2cc(COC(Cn3ccnc3)c3ccc(Cl)cc3Cl)nn2)cc1` (stereo unspecified), for which the MIC50 in the data set on Candida albicans [1] was 21.6 µg/mL (≈ 45.6 µM); in the data set on Candida albicans [2] it was 72.4 µg/mL (≈ 153 µM).

`CC(=O)Cn1cc(COC(Cn2ccnc2)c2ccc(Cl)cc2Cl)nn1` (stereo unspecified): the MIC50 in the data set with Candida albicans [1] was 90.8 µg/mL (≈ 230 µM); in the data set on Candida albicans [2] it was above 200 µg/mL.

As to `ClCCn1cc(COC(Cn2ccnc2)c2ccc(Cl)cc2Cl)nn1` (stereo unspecified), the MIC50 in the data set with Candida albicans [1] was determined as 1.2 µg/mL (≈ 2.99 µM); with Candida albicans [2], 14.1 µg/mL (≈ 35.3 µM).

As to `COC(=O)/C=C/c1ccc(Cn2cc(COC(Cn3ccnc3)c3ccc(Cl)cc3Cl)nn2)cc1` (stereo unspecified), the MIC50 in the data set on Candida albicans [1] turned out to be 16.5 µg/mL (≈ 32.2 µM); in the data set on Candida albicans [2], 17.8 µg/mL (≈ 34.8 µM).

Take `Clc1ccc(C(Cn2ccnc2)OCc2cn(Cc3ccc4ccccc4c3)nn2)c(Cl)c1` (stereo unspecified): the MIC50 came to 1.57 µg/mL (≈ 3.28 µM) with Candida albicans [1] and 4.57 µg/mL (≈ 9.55 µM) in the data set on Candida albicans [2].

With `C=CCn1cc(COC(Cn2ccnc2)c2ccc(Cl)cc2Cl)nn1` (stereo unspecified), the values for the MIC50 in the data set on Candida albicans [1] and in the data set with Candida albicans [2] were 29.4 µg/mL (≈ 77.8 µM) and 77.9 µg/mL (≈ 206 µM), respectively.

For the molecule `O=C(Cn1cc(COC(Cn2ccnc2)c2ccc(Cl)cc2Cl)nn1)c1ccc(F)cc1` (stereo unspecified), the MIC50 with Candida albicans [1] stood at 1.17 µg/mL (≈ 2.47 µM); in the data set with Candida albicans [2], 15.9 µg/mL (≈ 33.6 µM).

Take `Clc1ccc(C(Cn2ccnc2)OCc2cn(Cc3ccccc3)nn2)c(Cl)c1` (stereo unspecified): the MIC50 in the data set on Candida albicans [1] worked out at 6.63 µg/mL (≈ 15.5 µM); with Candida albicans [2] it was 21.5 µg/mL (≈ 50.2 µM).

As to `O=C(Cn1cc(COC(Cn2ccnc2)c2ccc(Cl)cc2Cl)nn1)c1ccccc1` (stereo unspecified), the MIC50 with Candida albicans [1] came out at 1.61 µg/mL (≈ 3.53 µM); in the data set on Candida albicans [2], 23.4 µg/mL (≈ 51.3 µM).
